Source: ChEMBL document CHEMBL1125881, “Synthesis and hypocholesterolemic activity of 6,7-dihydro-4H-pyrazolo[1,5-a]pyrrolo[3,4-d]pyrimidine-5,8-diones, novel inhibitors of acylCoA:cholesterol O-acyltransferase” (J Med Chem, 1991)
“And” between values parts separate entries of the source, which are not always exact repeats. Equal entries are not always repeated.

What was measured:
[1] = target: T1, Sterol O-acyltransferase 1 (Rattus norvegicus) (UniProt O70536); assay: Inhibition of Fu5AH Acyl coenzyme A:cholesterol acyltransferase at the concentration of 10 ug/mL
T1 sequence (whole entry): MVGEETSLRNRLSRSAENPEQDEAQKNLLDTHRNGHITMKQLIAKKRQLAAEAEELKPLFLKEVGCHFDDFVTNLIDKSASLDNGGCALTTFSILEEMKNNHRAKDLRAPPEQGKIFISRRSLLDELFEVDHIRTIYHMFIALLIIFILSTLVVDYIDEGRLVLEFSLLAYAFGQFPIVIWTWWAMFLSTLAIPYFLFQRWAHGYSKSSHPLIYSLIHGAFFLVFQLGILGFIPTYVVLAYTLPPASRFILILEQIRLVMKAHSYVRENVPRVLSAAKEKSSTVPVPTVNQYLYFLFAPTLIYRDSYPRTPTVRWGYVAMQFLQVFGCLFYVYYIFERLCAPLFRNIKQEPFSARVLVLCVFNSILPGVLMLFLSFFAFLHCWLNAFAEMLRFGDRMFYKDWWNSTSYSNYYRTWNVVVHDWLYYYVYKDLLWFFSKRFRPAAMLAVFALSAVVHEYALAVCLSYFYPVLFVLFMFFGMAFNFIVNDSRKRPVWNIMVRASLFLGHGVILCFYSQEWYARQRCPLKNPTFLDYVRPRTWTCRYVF

Rattus norvegicus [2] = organism: Rattus norvegicus; assay: (§1) Percent control of serum cholesterol in cholesterol; format: functional; design: concentration or dose not given beside the values
Method in brief: (§2)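 Male Sprague-Dawley rats (100–110 g), groups of 10, fed synthetic diet with 1% cholesterol; compound mixed into diet to give the stated daily dose (mg/kg) for 7 days. Serum from jugular bleed under anesthesia; VLDL+LDL separated from HDL by PEG-8000 precipitation in glycine buffer pH 9; values expressed as % of cholesterol-fed control; one-way design, LSD comparison.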

Rattus norvegicus [3] = organism: Rattus norvegicus; assay: as §1; format: functional; design: concentration or dose not given beside the values; method in brief: as §2; remark: listed apart in the source
Rattus norvegicus [4] = organism: Rattus norvegicus; assay: as §1; format: functional; design: concentration or dose not given beside the values; method in brief: as §2; remark: listed apart in the source
[5] = target: T2, Sterol O-acyltransferase 1 (Rattus norvegicus, UniProt O70536); assay: In vitro inhibition of Fu5AH acyl coenzyme A:cholesterol acyltransferase.
T2 sequence (O70536 whole entry): T1 sequence (whole entry)

Rattus norvegicus [6] = organism: Rattus norvegicus; assay: (§3) The compound was tested for % control of serum cholesterol in cholesterol; format: functional; method in brief: as §2
Rattus norvegicus [7] = organism: Rattus norvegicus; assay: as §3; format: functional; method in brief: as §2; remark: listed apart in the source
Rattus norvegicus [8] = organism: Rattus norvegicus; assay: as §3; format: functional; method in brief: as §2; remark: listed apart in the source
Rattus norvegicus [9] = organism: Rattus norvegicus; assay: as §3; format: functional; method in brief: as §2; remark: listed apart in the source
Rattus norvegicus [10] = organism: Rattus norvegicus; assay: as §3; format: functional; method in brief: as §2; remark: listed apart in the source

| SMILES | inhibition [1] | IC50 [5] | Control (Rattus norvegicus [2]) | Control (Rattus norvegicus [3]) | Control (Rattus norvegicus [4]) | other results |
| --- | --- | --- | --- | --- | --- | --- |
| O=C1c2c(c(=O)n3nc(C4CCCCC4)cc3n2Cc2ccccc2)CN1C1CCCCC1 | 12% | – | 109% | 111% | 106% | – |
| O=C1c2c(c(=O)n3nc(-c4ccccc4)cc3n2CC2CCCCC2)CN1C1CCCCC1 | 97% | 8.77 µM | 111% | 80% | 144% | – |
| CC(c1ccccc1)N1Cc2c(n(CC(=O)c3ccccc3)c3cc(-c4ccccc4)nn3c2=O)C1=O (stereo not given) | 30% | – | 91% | 92% | 90% | – |
| COc1ccc(CN2Cc3c(n(CC(=O)c4ccccc4)c4cc(-c5ccccc5)nn4c3=O)C2=O)cc1 | 10% | – | – | – | – | – |
| O=C1c2c(c(=O)n3nc(-c4ccccc4)cc3n2CC(O)c2ccccc2)CN1C1CCCCC1 (stereo not given) | 66% | – | – | – | – | – |
| Cn1c2c(c(=O)n3nc(-c4ccccc4)cc13)CN(C1CCCCC1)C2=O | 13% | – | – | – | – | – |
| C=CCOc1ccc(-c2cc3n(Cc4ccccc4)c4c(c(=O)n3n2)CN(C2CCCCC2)C4=O)cc1 | 65% | 11.5 µM | 94% | 95% | 98% | – |
| CCCCCCCCCCCCN1Cc2c(n(CC(=O)c3ccccc3)c3cc(-c4ccccc4)nn3c2=O)C1=O | 39% | – | 91% | 92% | 85% | – |
| O=C1c2c(c(=O)n3nc(-c4ccccc4)cc3n2Cc2ccccc2)CN1c1ccccc1 | 18% | – | – | – | – | – |
| O=C(Cn1c2c(c(=O)n3nc(-c4ccccc4)cc13)CN(C1CC3CCC1C3)C2=O)c1ccccc1 (stereo not given) | 83% | 4.39 µM | 75% | 90% | 63% | – |
| O=C(Cn1c2c(c(=O)n3nc(-c4ccccc4)cc13)CN(Cc1ccccc1)C2=O)c1ccccc1 | 70% | 5.48 µM | 100% | 100% | 101% | – |
| O=C1c2c(c(=O)n3ncc(-c4ccccc4)c3n2Cc2ccccc2)CN1C1CCCCC1 | 21% | – | – | – | – | – |
| CCOC(=O)CCCn1c2c(c(=O)n3nc(-c4ccccc4)cc13)CN(C1CCCCC1)C2=O | 28% | – | – | – | – | – |
| CCOc1ccc(-c2cc3n(Cc4ccccc4)c4c(c(=O)n3n2)CN(C2CCCCC2)C4=O)cc1 | 75% | – | 110% | 93% | 122% | – |
| CN1Cc2c(n(Cc3ccccc3)c3cc(-c4ccccc4)nn3c2=O)C1=O | 8% | – | – | – | – | – |
| CCCCCCCCCCCCCCCCOc1ccc(C(=O)Cn2c3c(c(=O)n4nc(-c5ccccc5)cc24)CN(C2CCCCC2)C3=O)cc1 | 2% | – | – | – | – | – |
| O=C1c2c(c(=O)n3nc(-c4ccccc4)cc3n2C/C=C/c2ccccc2)CN1C1CCCCC1 | 75% | 15.5 µM | – | – | – | – |
| O=C1c2c(c(=O)n3nc(-c4ccccc4)cc3n2CS(=O)(=O)c2ccccc2)CN1C1CCCCC1 | 31% | – | – | – | – | – |
| CCCCCCn1c2c(c(=O)n3nc(-c4ccccc4)cc13)CN(C1CCCCC1)C2=O | 48% | – | – | – | – | – |
| O=C1c2c(c(=O)n3nc(-c4ccccc4)cc3n2Cc2ccccc2)CN1C[C@H]1CC[C@H](O)CC1 | 23% | – | 108% | 90% | 128% | – |
| CC(C)(C)CC(C)(C)N1Cc2c(n(CC(=O)c3ccccc3)c3cc(-c4ccccc4)nn3c2=O)C1=O | 80% | 8.86 µM | 107% | 122% | 96% | – |
| CC(C)CC(C)N1Cc2c(n(CC(=O)c3ccccc3)c3cc(-c4ccccc4)nn3c2=O)C1=O (stereo not given) | 85% | 6.4 µM | 72% | 89% | 57% | – |
| CCCCCCCC/C=C\CCCCCCCCN1Cc2c(n(CC(=O)c3ccccc3)c3cc(-c4ccccc4)nn3c2=O)C1=O | 1% | – | 76% | 86% | 69% | – |
| O=C1c2c(c(=O)n3nc(-c4ccccc4)cc3n2Cc2ccccc2)CN1Cc1ccccc1 | 90% | 10.5 µM | 105% | 92% | 113% | – |
| CC(C(=O)c1ccccc1)n1c2c(c(=O)n3nc(-c4ccccc4)cc13)CN(C1CCCCC1)C2=O (stereo not given) | 55% | – | – | – | – | – |
| CCCCCCN1Cc2c(n(CC(=O)c3ccccc3)c3cc(-c4ccccc4)nn3c2=O)C1=O | 75% | – | 89% | 98% | 86% | – |
| O=C1c2c(c(=O)n3nccc3n2Cc2ccccc2)CN1C1CCCCC1 | 25% | – | – | – | – | – |

Now from value to compound, other results behind:

| inhibition [1] | IC50 [5] | SMILES | Control (Rattus norvegicus [2]) | Control (Rattus norvegicus [3]) | Control (Rattus norvegicus [4]) | other results |
| --- | --- | --- | --- | --- | --- | --- |
| 33% | – | O=C1c2c(c(=O)n3nc(-c4ccc(O)cc4)cc3n2Cc2ccccc2)CN1C1CCCCC1 | – | – | – | – |
| 78% | 13.7 µM | O=C(CCCn1c2c(c(=O)n3nc(-c4ccccc4)cc13)CN(C1CCCCC1)C2=O)c1ccccc1 | – | – | – | – |
| 39% | – | O=C(Cn1c2c(c(=O)n3nc(-c4ccccc4)cc13)CN(C1CCCCCCCCCCC1)C2=O)c1ccccc1 | 83% | 92% | 76% | – |
| 52% | – | COc1ccc(C(=O)Cn2c3c(c(=O)n4nc(-c5ccccc5)cc24)CN(C2CCCCC2)C3=O)cc1 | – | – | – | – |
| 88% | 5.16 µM | O=C(Cn1c2c(c(=O)n3nc(-c4ccccc4)cc13)CN(C1CCCCC1)C2=O)c1ccc(F)cc1 | 98% | 101% | 95% | – |
| 1% | – | COC(=O)c1ccc(C(=O)Cn2c3c(c(=O)n4nc(-c5ccccc5)cc24)CN(C2CCCCC2)C3=O)cc1 | 107% | 99% | 116% | – |
| 19% | – | O=C(Cn1c2c(c(=O)n3nc(-c4ccccc4)cc13)CN(C1CCCCC1)C2=O)c1ccc2ccccc2c1 | – | – | – | – |
| 25% | – | COC(=O)Cn1c2c(c(=O)n3nc(-c4ccccc4)cc13)CN(C1CCCCC1)C2=O | 109% | 112% | 109% | – |
| 87% | 2.74 µM | O=C(Cn1c2c(c(=O)n3nc(-c4ccccc4)cc13)CN(C1CCCCC1)C2=O)c1cccc([N+](=O)[O-])c1 | 106% | 83% | 126% | – |
| 55% | 22.9 µM | O=C1c2c(c(=O)n3nc(-c4ccccc4)cc3n2CSc2ccccc2)CN1C1CCCCC1 | – | – | – | – |
| 92% | 3.64 µM | O=C(Cn1c2c(c(=O)n3nc(-c4ccccc4)cc13)CN(C1CCCCC1)C2=O)c1ccccc1 | 97% and 88% | 128% | 65% | Control (Rattus norvegicus [6]): 120%; Control (Rattus norvegicus [7]): 97%; Control (Rattus norvegicus [8]): 84%; Control (Rattus norvegicus [9]): 75%; Control (Rattus norvegicus [10]): 133% |
| 68% | – | O=C(Cn1c2c(c(=O)n3nc(-c4ccccc4)cc13)CN(C1CCCCCCC1)C2=O)c1ccccc1 | 83% | 100% | 67% | – |
| 88% | 7.98 µM | O=C1c2c(c(=O)n3nc(-c4ccccc4)cc3n2Cc2ccccc2)CN1C1CCCCC1 | 104% | 97% | 110% | – |
